Test results published in paper PMC9078890 (RSC Advances, 2018).
Where two headings read alike, the source gives them in different places.

Assays:
PYK2 [1] = target: T1, PYK2 (Homo sapiens, UniProt Q14289); conditions: read-out: Reported IC50 PYK2; cited from earlier work
PYK2 [2] = target: T1, PYK2; test: Kinase selectivity profiling, HTRF kinEASE-TK; format: biochemical
Outline: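 HTRF KinEASE-TK format; enzyme level, reaction time and ATP level were optimised beforehand. Test compound in kinase buffer, at half-log serial dilutions from 100 µM top (final), was mixed with TK substrate-biotin and kinase. ATP was added to start the reaction, which ran at room temperature. Eu3+-cryptate TK antibody and streptavidin-XL665 (0.125 μM final) were added; TR-FRET was read after 1 h. Triplicates; IC50 from sigmoid dose-response fit.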

PDGFRβ = PDGFRβ (Homo sapiens, UniProt P09619); test: Kinase selectivity profiling, HTRF kinEASE-TK; format: biochemical; conditions: relative to FAK
[3] = target: Truncated human FAK(PTK2) (Homo sapiens, UniProt Q05397); test: In vitro FAK inhibition, HTRF kinEASE-TK kinase assay; format: biochemical
Truncated human FAK(PTK2), sequence (Q05397 376-1052): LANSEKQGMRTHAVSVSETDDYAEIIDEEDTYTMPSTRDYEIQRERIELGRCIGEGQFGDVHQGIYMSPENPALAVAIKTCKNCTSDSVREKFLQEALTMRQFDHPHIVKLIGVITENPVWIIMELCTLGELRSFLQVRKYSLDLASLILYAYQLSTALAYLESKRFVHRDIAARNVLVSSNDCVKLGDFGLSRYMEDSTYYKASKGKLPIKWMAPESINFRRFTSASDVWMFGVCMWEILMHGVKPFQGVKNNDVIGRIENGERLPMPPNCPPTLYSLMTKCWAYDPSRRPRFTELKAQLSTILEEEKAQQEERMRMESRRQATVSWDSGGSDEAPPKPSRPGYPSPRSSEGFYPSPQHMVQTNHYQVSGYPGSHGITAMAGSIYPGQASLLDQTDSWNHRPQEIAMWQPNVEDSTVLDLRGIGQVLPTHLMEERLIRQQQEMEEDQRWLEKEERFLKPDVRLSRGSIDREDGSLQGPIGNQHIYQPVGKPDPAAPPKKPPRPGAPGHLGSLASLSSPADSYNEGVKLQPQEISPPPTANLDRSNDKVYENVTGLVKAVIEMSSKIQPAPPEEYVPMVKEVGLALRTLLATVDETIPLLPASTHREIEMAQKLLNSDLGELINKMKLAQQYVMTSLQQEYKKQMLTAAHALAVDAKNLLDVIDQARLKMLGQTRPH

IGF-1R = IGF-1R (Homo sapiens, UniProt P08069); test: Kinase selectivity profiling, HTRF kinEASE-TK; format: biochemical; conditions: relative to FAK
IGF-1R, sequence (P08069 31-1367, species assumed): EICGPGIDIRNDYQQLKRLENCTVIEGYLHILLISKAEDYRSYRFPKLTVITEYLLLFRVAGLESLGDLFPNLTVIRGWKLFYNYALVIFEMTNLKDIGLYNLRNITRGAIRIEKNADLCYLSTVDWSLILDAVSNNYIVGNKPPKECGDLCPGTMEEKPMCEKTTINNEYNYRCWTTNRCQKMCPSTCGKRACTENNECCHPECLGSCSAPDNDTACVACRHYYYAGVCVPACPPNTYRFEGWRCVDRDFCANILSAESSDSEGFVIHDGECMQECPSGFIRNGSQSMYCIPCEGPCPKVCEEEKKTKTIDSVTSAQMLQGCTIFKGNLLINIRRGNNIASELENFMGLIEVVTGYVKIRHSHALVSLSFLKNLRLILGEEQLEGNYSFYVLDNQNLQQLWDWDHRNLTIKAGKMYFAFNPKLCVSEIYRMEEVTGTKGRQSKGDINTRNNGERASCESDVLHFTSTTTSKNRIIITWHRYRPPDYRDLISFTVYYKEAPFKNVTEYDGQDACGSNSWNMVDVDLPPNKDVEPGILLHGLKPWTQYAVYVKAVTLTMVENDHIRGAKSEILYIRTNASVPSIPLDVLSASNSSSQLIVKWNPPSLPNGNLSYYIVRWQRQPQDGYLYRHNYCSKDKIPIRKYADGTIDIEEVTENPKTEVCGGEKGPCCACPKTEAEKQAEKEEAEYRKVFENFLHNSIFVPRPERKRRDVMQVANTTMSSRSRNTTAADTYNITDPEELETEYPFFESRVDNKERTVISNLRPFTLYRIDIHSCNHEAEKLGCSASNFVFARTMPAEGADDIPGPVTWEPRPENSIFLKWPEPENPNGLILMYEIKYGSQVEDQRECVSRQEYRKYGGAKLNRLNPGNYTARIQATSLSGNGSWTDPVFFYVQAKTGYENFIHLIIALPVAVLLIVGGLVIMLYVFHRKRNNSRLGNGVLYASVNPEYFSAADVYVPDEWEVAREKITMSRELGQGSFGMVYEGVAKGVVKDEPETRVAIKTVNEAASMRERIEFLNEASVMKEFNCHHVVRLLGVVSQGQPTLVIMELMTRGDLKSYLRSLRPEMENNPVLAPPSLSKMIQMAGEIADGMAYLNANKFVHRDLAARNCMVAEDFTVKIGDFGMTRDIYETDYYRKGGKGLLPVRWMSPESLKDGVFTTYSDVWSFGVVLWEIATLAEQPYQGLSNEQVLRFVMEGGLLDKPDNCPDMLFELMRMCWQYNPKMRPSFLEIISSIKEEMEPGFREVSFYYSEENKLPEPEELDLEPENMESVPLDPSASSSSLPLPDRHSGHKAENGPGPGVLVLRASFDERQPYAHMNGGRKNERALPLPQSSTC

EGFR = EGFR (Homo sapiens, UniProt P00533); test: biochemical; format: biochemical
EGFR, sequence (P00533 25-1210, species assumed): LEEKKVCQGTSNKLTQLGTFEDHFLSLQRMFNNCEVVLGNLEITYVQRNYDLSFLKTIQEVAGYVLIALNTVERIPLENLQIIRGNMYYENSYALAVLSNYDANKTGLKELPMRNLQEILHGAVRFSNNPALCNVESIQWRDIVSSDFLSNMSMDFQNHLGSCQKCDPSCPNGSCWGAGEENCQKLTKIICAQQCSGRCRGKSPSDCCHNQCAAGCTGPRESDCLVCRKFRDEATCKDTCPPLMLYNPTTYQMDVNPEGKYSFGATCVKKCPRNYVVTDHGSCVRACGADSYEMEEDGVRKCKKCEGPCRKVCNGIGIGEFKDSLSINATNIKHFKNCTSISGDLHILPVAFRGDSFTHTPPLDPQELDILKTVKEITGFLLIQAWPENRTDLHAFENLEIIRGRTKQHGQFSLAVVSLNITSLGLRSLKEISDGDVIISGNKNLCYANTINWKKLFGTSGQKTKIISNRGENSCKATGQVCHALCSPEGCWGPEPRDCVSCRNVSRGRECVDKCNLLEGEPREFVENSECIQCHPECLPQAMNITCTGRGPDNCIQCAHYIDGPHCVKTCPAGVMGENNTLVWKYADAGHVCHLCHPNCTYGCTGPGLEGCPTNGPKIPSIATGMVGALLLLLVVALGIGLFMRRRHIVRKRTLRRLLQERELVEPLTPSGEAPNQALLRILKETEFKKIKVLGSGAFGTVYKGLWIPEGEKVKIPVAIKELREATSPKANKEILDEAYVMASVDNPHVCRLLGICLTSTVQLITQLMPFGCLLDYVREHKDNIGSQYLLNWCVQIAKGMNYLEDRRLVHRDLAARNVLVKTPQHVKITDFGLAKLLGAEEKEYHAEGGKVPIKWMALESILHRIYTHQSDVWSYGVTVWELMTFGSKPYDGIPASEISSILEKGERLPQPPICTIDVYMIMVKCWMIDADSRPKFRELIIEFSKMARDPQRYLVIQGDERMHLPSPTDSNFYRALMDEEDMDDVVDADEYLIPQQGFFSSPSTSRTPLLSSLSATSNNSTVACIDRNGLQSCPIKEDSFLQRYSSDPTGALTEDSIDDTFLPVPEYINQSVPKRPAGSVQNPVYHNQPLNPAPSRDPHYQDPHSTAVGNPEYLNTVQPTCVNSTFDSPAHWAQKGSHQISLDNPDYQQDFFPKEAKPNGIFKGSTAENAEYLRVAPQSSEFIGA

T1 sequence (Q14289 whole entry, species assumed): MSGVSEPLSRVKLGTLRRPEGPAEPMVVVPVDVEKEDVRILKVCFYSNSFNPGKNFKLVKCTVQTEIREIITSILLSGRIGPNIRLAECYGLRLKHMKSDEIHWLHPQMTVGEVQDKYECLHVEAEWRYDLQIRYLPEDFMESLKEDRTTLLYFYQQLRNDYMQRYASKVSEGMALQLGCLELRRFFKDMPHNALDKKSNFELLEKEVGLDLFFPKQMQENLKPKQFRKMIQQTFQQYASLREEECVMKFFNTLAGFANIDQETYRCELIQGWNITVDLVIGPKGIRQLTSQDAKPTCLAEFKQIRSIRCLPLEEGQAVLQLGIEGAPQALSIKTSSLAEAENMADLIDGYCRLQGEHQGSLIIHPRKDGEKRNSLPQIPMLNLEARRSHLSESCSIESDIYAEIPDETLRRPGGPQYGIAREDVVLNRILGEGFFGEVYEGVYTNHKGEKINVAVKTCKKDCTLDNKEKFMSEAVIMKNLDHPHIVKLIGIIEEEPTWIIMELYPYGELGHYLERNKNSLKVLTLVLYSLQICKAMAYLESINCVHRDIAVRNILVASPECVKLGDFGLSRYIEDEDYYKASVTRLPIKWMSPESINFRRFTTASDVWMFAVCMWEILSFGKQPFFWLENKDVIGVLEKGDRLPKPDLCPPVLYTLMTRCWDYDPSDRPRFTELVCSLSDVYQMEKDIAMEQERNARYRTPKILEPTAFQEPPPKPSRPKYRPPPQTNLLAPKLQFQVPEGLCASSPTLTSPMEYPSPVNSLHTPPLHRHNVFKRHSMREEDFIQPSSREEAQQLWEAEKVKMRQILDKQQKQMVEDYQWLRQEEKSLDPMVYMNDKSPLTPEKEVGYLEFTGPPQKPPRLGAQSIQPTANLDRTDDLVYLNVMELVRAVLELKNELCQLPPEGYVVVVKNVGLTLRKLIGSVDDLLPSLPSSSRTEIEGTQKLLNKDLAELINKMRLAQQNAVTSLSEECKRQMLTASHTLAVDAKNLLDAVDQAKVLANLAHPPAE

SMILES	IC50 (PYK2 [1]) [nM]	IC50 (PYK2 [2]; read-out: IC50 ± SD PYK2, mean of three determinations) [nM]	selectivity against PDGFRβ (PDGFRβ)	IC50 [3] [nM]	IC50 (PYK2 [2]) [nM]	selectivity against PYK2 (PYK2 [2]; relative to FAK) [folds]	selectivity against IGF-1R (IGF-1R)	IC50 (EGFR) [nM]	selectivity against EGFR (EGFR; relative to FAK) [folds]
CNC(=O)c1ccccc1Nc1nc(Nc2ccc(N3CCOCC3)cc2OC)ncc1Cl [NVP-TAE226, reference compound]	3.5 ± 2.1	5.7 ± 1.4	–	–	–	–	–	–	–
COc1ccc(Nc2nc(Nc3ccc(OCCOCCF)cc3)ncc2Br)cc1 [[^19F]2, 5-Bromo-N^2-(4-(2-(2-fluoroethoxy)ethoxy)phenyl)-N^4-(4-methoxyphenyl)pyrimidine-2,4-diamine]	–	–	more than 200 folds	57.1 ± 8.3	3560 ± 626	62.4	more than 200 folds	4310 ± 562	75.5
COc1ccc(Nc2nc(Nc3ccc(OCCOCCOCCF)cc3)ncc2Br)cc1 [[^19F]3, 5-Bromo-N^2-(4-(2-(2-(2-fluoroethoxy)ethoxy)ethoxy)phenyl)-N^4-(4-methoxyphenyl)pyrimidine-2,4-diamine]	–	–	–	1110 ± 60.9	–	–	–	–	–
